Experimental data from ChEMBL document CHEMBL2034936, “Discovery and extensive in vitro evaluations of NK-HDAC-1: a chiral histone deacetylase inhibitor as a promising lead” (J Med Chem, 2012).
The source made the active and inactive calls. No cut-off for these calls is given here.

Key:
MCF7 = test: cells; format: functional; conditions: Homo sapiens, MCF7, 48 h
OVCAR-3 = test: cells; format: functional; conditions: Homo sapiens, OVCAR-3, 72 h
M14 = test: cells; format: functional; conditions: Homo sapiens, M14, 72 h
in vitro = conditions: human, MCF10A cells
SK-MEL-2 = test: cells; format: functional; conditions: Homo sapiens, SK-MEL-2, 72 h
HL-60(TB) = test: cells; format: functional; conditions: Homo sapiens, HL-60, 72 h
NCI-H23 = test: cells; format: functional; conditions: Homo sapiens, NCI-H23, 72 h
SK-MEL-5 = test: cells; format: functional; conditions: Homo sapiens, SK-MEL-5, 72 h
cells = format: functional; conditions: Homo sapiens, Hs-578T, 72 h
DU-145 = test: cells; format: functional; conditions: Homo sapiens, DU-145, 72 h
U-251 = test: cells; format: functional; conditions: Homo sapiens, U-251, 72 h
SK-MEL-28 = test: cells; format: functional; conditions: Homo sapiens, SK-MEL-28, 72 h
SNB-75 = test: Growth inhibition of human SNB75 cells after 72 hrs by MTS assay; format: functional; conditions: SNB-75, 72 h
A549 = test: cells; format: functional; conditions: Homo sapiens, A549, 72 h
MOLT-4 = test: Growth inhibition of human MOLT4 cells after 72 hrs by MTS assay; format: functional; conditions: MOLT-4, 72 h
MDA-MB-468 = test: cells; format: functional; conditions: Homo sapiens, MDA-MB-468, 72 h
K562 = test: cells; format: functional; conditions: Homo sapiens, K562, 72 h
HCT-15 = test: cells; format: functional; conditions: Homo sapiens, HCT-15, 72 h
LOX IMVI = test: cells; format: functional; conditions: Homo sapiens, 72 h
A498 = test: cells; format: functional; conditions: Homo sapiens, A498, 72 h
SF-539 = test: cells; format: functional; conditions: Homo sapiens, SF-539, 72 h
SF-268 = test: cells; format: functional; conditions: Homo sapiens, SF-268, 72 h
SW-620 = test: cells; format: functional; conditions: Homo sapiens, SW-620, 72 h
COLO 205 = test: Growth inhibition of human COLO205 cells after 72 hrs by MTS assay; format: functional; conditions: COLO 205, 72 h
SK-OV-3 = test: cells; format: functional; conditions: Homo sapiens, SK-OV-3, 72 h
HCT-116 = test: Growth inhibition of human HCT116 cells after 72 hrs by MTS assay; format: functional; conditions: HCT-116, 72 h
[1] = target: T1, Histone deacetylase (Homo sapiens) (UniProt Q13547+O15379+Q9UBN7+Q92769+Q9UQL6+Q8WUI4+Q9BY41+Q96DB2+P56524+Q9UKV0+Q969S8); test: Inhibition of HDAC in human MDA-MB-231 cells assessed as stimulation of histone H3 acetylation at 0.1 uM incubated for 24 hrs by Western blot; format: cell-based
In short: (§1)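 MDA-MB-231 cells in 35-mm dishes, dosed 24 h at graded concentrations, then trypsinized and PBS-washed. Lysed in RIPA (50 mM Tris-HCl pH 7.5, protease and phosphatase inhibitors) for 30 min at 4 °C, then cleared at 12,000g. Lysate, 60 μg protein by BCA, run on SDS-PAGE and PVDF. Blotted with anti-acetyl-histone H3 and HRP anti-rabbit, read by ECL.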

T47D = test: cells; format: functional; conditions: Homo sapiens, 72 h
SF-295 = test: cells; format: functional; conditions: Homo sapiens, SF-295, 72 h
MDA-MB-435 = test: cells; format: functional; conditions: Homo sapiens, MDA-MB-435, 72 h
[2] = Half life in artificial intestinal fluid; format: physicochemical
[3] = Lipophilicity, log D of the compound in pH 7.4 PBS buffer; format: physicochemical
BT-549 = test: cells; format: functional; conditions: Homo sapiens, BT-549, 72 h
Malme-3M = test: cells; format: functional; conditions: Homo sapiens, 72 h
UACC-62 = test: Growth inhibition of human UACC62 cells after 72 hrs by MTS assay; format: functional; conditions: UACC-62, 72 h
Histone deacetylase = test: Inhibition of HDAC in human HeLa cell nuclear extracts using Ac-Arg-Gly-Lys(Ac)-AMC substrate by fluorimetry; format: protein assay
[4] = Efflux ratio, ratio of apparent permeability from basolateral to apical side over apparent permeability from apical to basolateral side in human Caco2 cells at 10 uM; format: ADME, cell-based; conditions: Caco-2
In short: (§2)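 Caco-2 monolayers, test compound at 10 μM. Apparent permeability measured in both directions, apical to basolateral and basolateral to apical. Efflux ratio = P_app B to A / P_app A to B. Run by a contract lab following published methods. Mean of three independent triplicate experiments.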

RXF 393 = test: cells; format: functional; conditions: Homo sapiens, RXF 393, 72 h
HT-29 = test: Growth inhibition of human HT-29 cells after 72 hrs by MTS assay; format: functional; conditions: HT-29, 72 h
OVCAR-8 = test: cells; format: functional; conditions: Homo sapiens, OVCAR-8, 72 h
[5] = Apparent permeability from apical to basolateral side in human Caco2 cells at 10 uM; format: ADME, cell-based; conditions: Caco-2
In short: as §2

[6] = target: T1, Histone deacetylase (Homo sapiens); test: Inhibition of HDAC in human MDA-MB-231 cells assessed as stimulation of histone H3 acetylation at 5 uM incubated for 24 hrs by Western blot; format: cell-based
In short: as §1

IGROV-1 = test: cells; format: functional; conditions: Homo sapiens, IGROV-1, 72 h
EKVX = test: cells; format: functional; conditions: Homo sapiens, 72 h
MDA-MB-231 = test: cells; format: functional; conditions: Homo sapiens, MDA-MB-231, 72 h
Cytochrome P450 3A4 = Cytochrome P450 3A4 (Homo sapiens, UniProt P08684); test: Inhibition of human CYP3A4; format: ADME
UO-31 = test: cells; format: functional; conditions: Homo sapiens, UO-31, 72 h

Sequence of Cytochrome P450 3A4 (P08684 whole entry): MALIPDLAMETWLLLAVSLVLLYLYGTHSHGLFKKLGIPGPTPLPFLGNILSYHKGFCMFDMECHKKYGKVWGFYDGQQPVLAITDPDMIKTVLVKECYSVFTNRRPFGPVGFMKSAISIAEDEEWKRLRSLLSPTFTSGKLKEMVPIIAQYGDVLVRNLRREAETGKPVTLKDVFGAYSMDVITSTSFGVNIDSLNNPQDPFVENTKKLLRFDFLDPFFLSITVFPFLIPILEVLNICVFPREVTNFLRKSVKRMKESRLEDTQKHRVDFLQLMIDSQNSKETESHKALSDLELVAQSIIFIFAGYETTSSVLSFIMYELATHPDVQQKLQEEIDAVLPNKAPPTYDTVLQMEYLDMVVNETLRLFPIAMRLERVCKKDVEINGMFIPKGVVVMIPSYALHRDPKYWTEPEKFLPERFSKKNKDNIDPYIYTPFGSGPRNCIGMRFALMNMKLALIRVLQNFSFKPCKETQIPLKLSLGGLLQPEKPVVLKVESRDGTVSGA

For `CC(C)[C@@H](c1nc2ccccc2o1)n1cc(/C=C/C(=O)NO)nn1`, the GI50 (MCF7) was 180 nM, the GI50 (OVCAR-3) was 220 nM and the GI50 (M14) was 180 nM. For the same compound, the GI50 at 48 h (in vitro) was 1600 nM, the GI50 (SK-MEL-2) was 87 nM and the GI50 (HL-60(TB)) was 190 nM. The GI50 (NCI-H23) was 140 nM, the GI50 (SK-MEL-5) was 100 nM and the GI50 (cells) was 580 nM. The GI50 (DU-145) was 160 nM, the GI50 (U-251) was 180 nM and the GI50 (SK-MEL-28) was 220 nM. It also gave a GI50 (SNB-75) of 250 nM, a GI50 (A549) of 160 nM and a GI50 (MOLT-4) of 72 nM. For the same compound, the GI50 (MDA-MB-468) was 150 nM, the GI50 (K562) was 88 nM and the GI50 (HCT-15) was 470 nM. For the same compound, the GI50 (LOX IMVI) was 44 nM, the GI50 (A498) was 180 nM and the GI50 (SF-539) was 240 nM. It also gave a GI50 (SF-268) of 330 nM, a GI50 (SW-620) of 130 nM and a GI50 (COLO 205) of 140 nM. For the same compound, the GI50 (SK-OV-3) was 140 nM, the GI50 (HCT-116) was 38 nM and the inhibition [1] was “Active”. It also gave a GI50 (T47D) of 51 nM, a GI50 (SF-295) of 120 nM and a GI50 (MDA-MB-435) of 91 nM. The half-life [2] was greater than 24 h, the logD [3] was 2 and the GI50 (BT-549) was 52 nM. The GI50 (Malme-3M) was 16 nM, the GI50 (UACC-62) was 140 nM and the IC50 (Histone deacetylase) was 7 nM. It also gave an efflux ratio at 10 µM [4] of 1.15, a GI50 (RXF 393) of 180 nM and a GI50 (HT-29) of 79 nM. For the same compound, the GI50 (OVCAR-8) was 84 nM, the Papp A→B at 10 µM [5] was 6.61 ×10⁻⁶ cm/s and the “histone H3 acetylation activity (active/not active)” value [6] was “Active”. For the same compound, the GI50 (IGROV-1) was 56 nM, the GI50 (EKVX) was 240 nM and the GI50 (MDA-MB-231) was 520 nM. The INH (Cytochrome P450 3A4) was 31.9 µM and the GI50 (UO-31) was 60 nM.
